Reference: article PMC7688529 (British Journal of Clinical Pharmacology, 2020)
Read-outs that look alike come from different tables or passages of the source.

What was measured:
[1] = type: in vivo, human
Method in brief: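 Healthy subjects randomized to A/B or B/A. Single oral dose: 10 mg/40 mg FDC, or macitentan 10 mg plus 2 × 20 mg EU-sourced tadalafil. Fasted ≥10 h pre- to 4 h post-dose. Blood (K3EDTA) from predose to 216 h; spun ~1500 g, 10 min, 4 ± 2°C; stored ≤ −75°C, light-protected. LC-MS/MS with isotope-labelled standards. Geometric mean ratios (90% CI) and CVw from mixed-effects model.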

[2] = Study AC‐077‐101: safety and tolerability evaluation; type: in vivo, human; settings: both studies AC‐077‐101 and AC‐077‐103; administered as FDC product or as a free combination
[3] = type: in vivo, human; settings: for CVw of AUC0‐t / CVw of AUC0‐∞ / CVw of Cmax: intrasubject coefficient of variation; for AUC / Cmax / half-life / Tmax: human, plasma, oral; for AUC / Cmax / half-life: geometric mean (95% CI); for Tmax: median (range)
Method in brief: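 Healthy subjects; randomized crossover; single oral fasted dose of the 10 mg/40 mg macitentan/tadalafil FDC vs a free combination with US-sourced tadalafil; evaluated per group. Fluids withheld 1 h pre- to 1 h post-dose; observation 216–288 h. Macitentan/ACT-132577 by LC-MS/MS after acetonitrile/ethanol protein precipitation; tadalafil by LC-MS/MS after tert-butyl methyl ether extraction. Geometric mean ratios with 90% CI and intrasubject variability from a mixed-effects model.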

[4] = Stability in human plasma samples; type: physicochemical
[5] = FDC‐2 vs free combination (EU‐sourced tadalafil)
[6] = FDC‐2 vs free combination, intrasubject coefficient of variation
[7] = Group 1, FDC‐1 vs free combination (US‐sourced tadalafil)
[8] = Group 1, FDC‐1 vs free combination
[9] = Group 2, FDC‐2 vs free combination (US‐sourced tadalafil)
[10] = Group 2, FDC‐2 vs free combination
[11] = Group 2, Treatment B free combination (US‐sourced tadalafil)

## CCCNS(=O)(=O)Nc1ncnc(OCCOc2ncc(Br)cn2)c1-c1ccc(Br)cc1 [Macitentan, macitentan]
[1]; [5]
  Ratio of geometric means (treatment A/B; 90% CI) of AUC0‐t: 1.0038 (0.9677, 1.0413)
  Ratio of geometric means (treatment A/B; 90% CI) of AUC0‐∞: 1.0015 (0.9675, 1.0367)
  Ratio of geometric means (treatment A/B; 90% CI) of Cmax: 1.0608 (1.0014, 1.1238)
[1]; [6]
  CVw of AUC0‐t: 8.94%
  CVw of AUC0‐∞: 8.42%
  CVw of Cmax: 14.10%
[1]; Treatment B free combination (EU‐sourced tadalafil), median (range)
  Tmax: 9.00 (4.2–24.0) h
[1]; human, plasma, oral
  Tmax: 9 h
[1]; human, plasma, oral, AUC0‐t, Treatment A FDC (FDC‐2), geometric mean (95% CI)
  AUC: 5810 ng·h/mL
[1]; human, plasma, oral, AUC0‐t, Treatment B free combination (EU‐sourced tadalafil), geometric mean (95% CI)
  AUC: 5790 ng·h/mL
[1]; human, plasma, oral, AUC0‐∞, Treatment A FDC (FDC‐2), geometric mean (95% CI)
  AUC: 5890 ng·h/mL
[1]; human, plasma, oral, AUC0‐∞, Treatment B free combination (EU‐sourced tadalafil), geometric mean (95% CI)
  AUC: 5880 ng·h/mL
[1]; human, plasma, oral, Cmax, Treatment A FDC (FDC‐2, 10 mg/40 mg), single dose, fasted, healthy subjects, geometric mean (95% CI)
  Cmax: 175 ng/mL
[1]; human, plasma, oral, t1/2, Treatment A FDC (FDC‐2), geometric mean (95% CI)
  half-life: 969 min
[1]; human, plasma, oral, t1/2, Treatment B free combination (EU‐sourced tadalafil), geometric mean (95% CI)
  half-life: 966 min
[2]
  tolerability: well tolerated
[3]; [7]
  Geometric means ratio (treatment A/B; 90% CI) of AUC0‐t: 0.9815 (0.9527, 1.0113)
  Geometric means ratio (treatment A/B; 90% CI) of AUC0‐∞: 0.9818 (0.9537, 1.0109)
  Geometric means ratio (treatment A/B; 90% CI) of Cmax: 1.0045 (0.9631, 1.0478)
[3]; [8]
  CVw of AUC0‐t: 9.54%
  CVw of AUC0‐∞: 9.31%
  CVw of Cmax: 13.50%
[3]; Group 2
  AUC higher after FDC‐2 than after free combination: approximately 10%
  Cmax higher after FDC‐2 than after free combination: approximately 19%
[3]; [9]
  Geometric means ratio (treatment A/B; 90% CI) of AUC0‐t: 1.1014 (1.0652, 1.1389)
  Geometric means ratio (treatment A/B; 90% CI) of AUC0‐∞: 1.0981 (1.0641, 1.1332)
  Geometric means ratio (treatment A/B; 90% CI) of Cmax: 1.1901 (1.1374, 1.2451)
[3]; [10]
  CVw of AUC0‐t: 10.80%
  CVw of AUC0‐∞: 10.16%
  CVw of Cmax: 14.64%
[3]; AUC0‐t, Group 1, Treatment A FDC‐1
  AUC: 4320 ng·h/mL
[3]; AUC0‐t, Group 1, Treatment B free combination (US‐sourced tadalafil)
  AUC: 4400 ng·h/mL
[3]; AUC0‐t, Group 2, Treatment A FDC‐2
  AUC: 4740 ng·h/mL
[3]; AUC0‐t, Group 2, Treatment B free combination (US‐sourced tadalafil)
  AUC: 4300 ng·h/mL
[3]; AUC0‐∞, Group 1, Treatment A FDC‐1
  AUC: 4430 ng·h/mL
[3]; AUC0‐∞, Group 1, Treatment B free combination (US‐sourced tadalafil)
  AUC: 4510 ng·h/mL
[3]; AUC0‐∞, Group 2, Treatment A FDC‐2
  AUC: 4830 ng·h/mL
[3]; AUC0‐∞, Group 2, Treatment B free combination (US‐sourced tadalafil)
  AUC: 4390 ng·h/mL
[3]; Group 1, Treatment A FDC‐1 (macitentan/tadalafil 10 mg/40 mg), single dose, fasted, healthy subjects
  Cmax: 169 ng/mL
[3]; [11]
  Cmax: 163 ng/mL
  Tmax: 9 h
[3]; t1/2, Group 1, Treatment A FDC‐1
  half-life: 829 min
[3]; t1/2, Group 1, Treatment B free combination (US‐sourced tadalafil)
  half-life: 837 min
[3]; t1/2, Group 2, Treatment A FDC‐2
  half-life: 828 min
[3]; t1/2, Group 2, Treatment B free combination (US‐sourced tadalafil)
  half-life: 865 min
[3]; Group 1, Treatment A FDC‐1
  Tmax: 9 h
[3]; Group 1, Treatment B free combination (US‐sourced tadalafil)
  Tmax: 9 h
[3]; Group 2, Treatment A FDC‐2
  Tmax: 9 h
[4]
  stability in plasma samples at room‐temperature: at least 3 days
  stability in plasma samples, freeze/thaw cycles: at least 3 freeze/thaw cycles
  stability in plasma samples, storage at −20°C: ≥ 36 months
